In ChEMBL document CHEMBL4364301 (Eur J Med Chem, 2019):

How the values were obtained:
Assay type in all cases: functional
CWR22R [1] = assay: Antiproliferative activity against human 22Rv1 cells assessed as T/C value at 1 x 10^1 uM incubated for 96 hrs by propidium iodide based 2D monolayer assay
Method in brief: (§1)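 Cells were kept in RPMI 1640 with 25 mM HEPES, 10% FCS and gentamicin at 37 °C under 5% CO2, and plated at 4,000-20,000 cells/well. After 24 h recovery, compound in medium or medium alone (control wells) was added at 10 half-log concentrations from 0.0032 to 100 µM, in triplicate, with at most 0.3% DMSO. After 96 h, wells were PBS-washed, stained with 7 µg/ml PI and 0.1% Triton X-100, and fluorescence read at 530/620 nm. IC50 came from a 4-parameter fit, geometric mean.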

CWR22R [2] = assay: Antiproliferative activity against human 22Rv1 cells assessed as T/C value at 3.2 x 10^-2 uM incubated for 96 hrs by propidium iodide based 2D monolayer assay; method in brief: as §1
CWR22R [3] = assay: Antiproliferative activity against human 22Rv1 cells assessed as T/C value at 3.2 x 10^-1 uM incubated for 96 hrs by propidium iodide based 2D monolayer assay; method in brief: as §1
VCaP [4] = assay: Antiproliferative activity against human VCaP cells assessed as reduction in cell growth incubated for 96 hrs by propidium iodide based 2D monolayer assay
Method in brief: (§2)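 VCaP cells in RPMI 1640 with 10% FCS at 37 °C, 5% CO2, seeded 4,000–20,000 cells/well and left 24 h before dosing. Compounds from DMSO stocks were diluted in half-log steps in medium, 10 concentrations 0.0032–100 μM, triplicate wells, max 0.3% DMSO. After 96 h, cells were washed, stained with 7 μg/ml propidium iodide plus 0.1% Triton X-100 for 1–2 h at room temperature, and fluorescence read at ex 530/em 620 nm.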

VCaP [5] = assay: Antiproliferative activity against human VCaP cells assessed as T/C value at 3.2 x 10^-2 uM incubated for 96 hrs by propidium iodide based 2D monolayer assay; method in brief: as §2
LNCaP [6] = assay: Antiproliferative activity against human LNCAP cells assessed as T/C value at 1 x 10^-1 uM incubated for 96 hrs by propidium iodide based 2D monolayer assay; method in brief: as §1
LNCaP [7] = assay: Antiproliferative activity against human LNCAP cells assessed as T/C value at 3.2 x 10^-2 uM incubated for 96 hrs by propidium iodide based 2D monolayer assay; method in brief: as §1
VCaP [8] = assay: Antiproliferative activity against human VCaP cells assessed as T/C value at 1 x 10^-2 uM incubated for 96 hrs by propidium iodide based 2D monolayer assay; method in brief: as §1
CWR22R [9] = assay: Antiproliferative activity against human 22Rv1 cells assessed as T/C value at 1 x 10^-1 uM incubated for 96 hrs by propidium iodide based 2D monolayer assay; method in brief: as §1
CWR22R [10] = assay: Antiproliferative activity against human 22Rv1 cells assessed as T/C value at 1 x 10^-2 uM incubated for 96 hrs by propidium iodide based 2D monolayer assay; method in brief: as §1
DU-145 [11] = assay: Antiproliferative activity against human DU145 cells assessed as T/C value at 1 uM incubated for 96 hrs by propidium iodide based 2D monolayer assay
Method in brief: as §1, with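 “After” for “Cells were kept in RPMI 1640 with 25 mM HEPES, 10% FCS and gentamicin at 37 °C under 5% CO2, and plated at 4,000-20,000 cells/well. After”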

DU-145 [12] = assay: Antiproliferative activity against human DU145 cells assessed as T/C value at 3.2 x 10^-1 uM incubated for 96 hrs by propidium iodide based 2D monolayer assay
Method in brief: as §1, with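 “After” for “Cells were kept in RPMI 1640 with 25 mM HEPES, 10% FCS and gentamicin at 37 °C under 5% CO2, and plated at 4,000-20,000 cells/well. After”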

LNCaP [13] = assay: Antiproliferative activity against human LNCAP cells assessed as T/C value at 3.2 uM incubated for 96 hrs by propidium iodide based 2D monolayer assay; method in brief: as §1
CWR22R [14] = assay: Antiproliferative activity against human 22Rv1 cells assessed as T/C value at 1 uM incubated for 96 hrs by propidium iodide based 2D monolayer assay; method in brief: as §1
DU-145 [15] = assay: Antiproliferative activity against human DU145 cells assessed as T/C value at 1 x 10^-2 uM incubated for 96 hrs by propidium iodide based 2D monolayer assay
Method in brief: as §1, with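 “After” for “Cells were kept in RPMI 1640 with 25 mM HEPES, 10% FCS and gentamicin at 37 °C under 5% CO2, and plated at 4,000-20,000 cells/well. After”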

DU-145 [16] = assay: Antiproliferative activity against human DU145 cells assessed as T/C value at 1 x 10^2 uM incubated for 96 hrs by propidium iodide based 2D monolayer assay; method in brief: as §1
VCaP [17] = assay: Antiproliferative activity against human VCaP cells assessed as T/C value at 3.2 x 10^1 uM incubated for 96 hrs by propidium iodide based 2D monolayer assay; method in brief: as §2
VCaP [18] = assay: Antiproliferative activity against human VCaP cells assessed as T/C value at 3.2 x 10^-3 uM incubated for 96 hrs by propidium iodide based 2D monolayer assay; method in brief: as §2
VCaP [19] = assay: Antiproliferative activity against human VCaP cells assessed as T/C value at 1 uM incubated for 96 hrs by propidium iodide based 2D monolayer assay; method in brief: as §1
DU-145 [20] = assay: Antiproliferative activity against human DU145 cells assessed as reduction in cell growth incubated for 96 hrs by propidium iodide based 2D monolayer assay; conditions: DU-145, 96 h
Method in brief: as §1, with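 “After” for “Cells were kept in RPMI 1640 with 25 mM HEPES, 10% FCS and gentamicin at 37 °C under 5% CO2, and plated at 4,000-20,000 cells/well. After”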

CWR22R [21] = assay: Antiproliferative activity against human 22Rv1 cells assessed as T/C value at 3.2 x 10^1 uM incubated for 96 hrs by propidium iodide based 2D monolayer assay; method in brief: as §1
LNCaP [22] = assay: Antiproliferative activity against human LNCAP cells assessed as T/C value at 3.2 x 10^-3 uM incubated for 96 hrs by propidium iodide based 2D monolayer assay; method in brief: as §1
LNCaP [23] = assay: Antiproliferative activity against human LNCAP cells assessed as T/C value at 1 x 10^2 uM incubated for 96 hrs by propidium iodide based 2D monolayer assay; method in brief: as §1
LNCaP [24] = assay: Antiproliferative activity against human LNCAP cells assessed as T/C value at 1 uM incubated for 96 hrs by propidium iodide based 2D monolayer assay; method in brief: as §1
DU-145 [25] = assay: Antiproliferative activity against human DU145 cells assessed as T/C value at 1 x 10^-1 uM incubated for 96 hrs by propidium iodide based 2D monolayer assay
Method in brief: as §1, with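 “After” for “Cells were kept in RPMI 1640 with 25 mM HEPES, 10% FCS and gentamicin at 37 °C under 5% CO2, and plated at 4,000-20,000 cells/well. After”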

LNCaP [26] = assay: Antiproliferative activity against human LNCAP cells assessed as reduction in cell growth incubated for 96 hrs by propidium iodide based 2D monolayer assay
Method in brief: as §1, with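 “After” for “Cells were kept in RPMI 1640 with 25 mM HEPES, 10% FCS and gentamicin at 37 °C under 5% CO2, and plated at 4,000-20,000 cells/well. After”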

DU-145 [27] = assay: Antiproliferative activity against human DU145 cells assessed as T/C value at 3.2 x 10^-3 uM incubated for 96 hrs by propidium iodide based 2D monolayer assay
Method in brief: as §1, with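 “After” for “Cells were kept in RPMI 1640 with 25 mM HEPES, 10% FCS and gentamicin at 37 °C under 5% CO2, and plated at 4,000-20,000 cells/well. After”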

VCaP [28] = assay: Antiproliferative activity against human VCaP cells assessed as T/C value at 3.2 x 10^-1 uM incubated for 96 hrs by propidium iodide based 2D monolayer assay; method in brief: as §2
CWR22R [29] = assay: Antiproliferative activity against human 22Rv1 cells assessed as T/C value at 3.2 x 10^-3 uM incubated for 96 hrs by propidium iodide based 2D monolayer assay; method in brief: as §1
VCaP [30] = assay: Antiproliferative activity against human VCaP cells assessed as T/C value at 1 x 10^1 uM incubated for 96 hrs by propidium iodide based 2D monolayer assay; method in brief: as §1
VCaP [31] = assay: Antiproliferative activity against human VCaP cells assessed as T/C value at 1 x 10^-1 uM incubated for 96 hrs by propidium iodide based 2D monolayer assay; method in brief: as §1
VCaP [32] = assay: Antiproliferative activity against human VCaP cells assessed as T/C value at 1 x 10^2 uM incubated for 96 hrs by propidium iodide based 2D monolayer assay; method in brief: as §1

| SMILES | T/C (CWR22R [1]) | T/C (CWR22R [2]) | T/C (CWR22R [3]) | IC50 (VCaP [4]) | IC70 (VCaP [4]) | T/C (VCaP [5]) | T/C (LNCaP [6]) | T/C (LNCaP [7]) | T/C (VCaP [8]) | T/C (CWR22R [9]) | T/C (CWR22R [10]) | T/C (DU-145 [11]) | T/C (DU-145 [12]) | T/C (LNCaP [13]) | T/C (CWR22R [14]) | T/C (DU-145 [15]) | T/C (DU-145 [16]) | T/C (VCaP [17]) | T/C (VCaP [18]) | T/C (VCaP [19]) | further results |
| --- | --- | --- | --- | --- | --- | --- | --- | --- | --- | --- | --- | --- | --- | --- | --- | --- | --- | --- | --- | --- | --- |
| CC(O)(COc1ccc(C(F)(F)C(F)(F)F)cc1)C(=O)Nc1cc(C(F)(F)F)cc(C(F)(F)F)c1 (racemic) | 9% | 115% | 108% | 3 µM | 4.16 µM | 90% | 96% | 87% | 91% | 107% | 109% | 115% | 123% | 25% | 107% | 108% | -1% | 6% | 76% | 94% | IC50 (DU-145 [20]): 6.8 µM; IC70 (DU-145 [20]): 7.99 µM; T/C (CWR22R [21]): 5%; T/C (LNCaP [22]): 91%; T/C (LNCaP [23]): 1%; T/C (LNCaP [24]): 93%; T/C (DU-145 [25]): 113%; IC50 (LNCaP [26]): 2.7 µM; IC70 (LNCaP [26]): 3.04 µM; T/C (DU-145 [27]): 101%; T/C (VCaP [28]): 99%; T/C (CWR22R [29]): 106%; T/C (VCaP [30]): 19%; T/C (VCaP [31]): 89%; T/C (VCaP [32]): 2% |
| CC(O)(COc1cccc(S(F)(F)(F)(F)F)c1)C(=O)Nc1cc(C(F)(F)F)cc(C(F)(F)F)c1 (racemic) | 12% | 109% | 101% | 2.7 µM | 5.41 µM | 90% | 98% | 83% | 99% | 99% | 105% | 120% | 117% | 18% | 94% | 101% | 0% | 5% | 111% | 88% | IC50 (DU-145 [20]): 5.7 µM; IC70 (DU-145 [20]): 6.66 µM; T/C (CWR22R [21]): 2%; T/C (LNCaP [22]): 88%; T/C (LNCaP [23]): 2%; T/C (LNCaP [24]): 93%; T/C (DU-145 [25]): 119%; IC50 (LNCaP [26]): 3 µM; IC70 (LNCaP [26]): 3.1 µM; T/C (DU-145 [27]): 104%; T/C (VCaP [28]): 92%; T/C (CWR22R [29]): 107%; T/C (VCaP [30]): 32%; T/C (VCaP [31]): 92%; T/C (VCaP [32]): 6% |
